Each structure is given as a SMILES string. pIC50: −log10 of the molar value.

For series [1], the target named is T1, Matrix metalloproteinase-9 (Homo sapiens, UniProt P14780). Kind of series: (§1) In vitro inhibition of human Matrix metalloprotease 9. The gist of the method:
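Human active MMP-9 (2 nM) preincubated 30 min at 37 °C with inhibitor (10 pM to 1 mM) in 50 mM Tris·HCl pH 7.5, 0.2 M NaCl, 5 mM CaCl2, 20 µM ZnSO4, 0.05% Brij 35. Fluorogenic Mca-Pro-Leu-Gly-Leu-Dpa-Ala-Arg-NH2 substrate added from a 50 µM stock. Fluorescence (ex 330/em 390 nm) followed at 37 °C. Initial 10-min linear rates versus dose; IC50 by nonlinear regression.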

The species named for the next series is Homo sapiens. The series can be described thus: Ratio of IC50 for human Matrix metalloprotease 2 binding and Matrix metalloprotease 9.
Series [2] can be described thus: Partition coefficient (logD7.4). The class given is physicochemical. Conditions: octanol/water, pH 7.4; call rule not given here.
For series [3], the target named is T2, 72 kDa type IV collagenase (Homo sapiens, UniProt P08253). Kind of series: In vitro inhibition of human Matrix metalloprotease 2. The gist of the method:
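Human active MMP-2 (1 nM) preincubated with inhibitor (10 pM to 1 mM) in 50 mM Tris·HCl pH 7.5, 0.2 M NaCl, 5 mM CaCl2, 20 µM ZnSO4, 0.05% Brij 35, 37 °C, 30 min. Fluorogenic Mca-Pro-Leu-Gly-Leu-Dpa-Ala-Arg-NH2 substrate (10 µL of 50 µM into 90 µL) added. Fluorescence (ex 330/em 390 nm) followed at 37 °C. Initial 10-min rates fitted by nonlinear regression for IC50.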

Series [4] addresses T2, 72 kDa type IV collagenase. The series can be described thus: In vitro inhibition of human Matrix metalloprotease 2; I.A.=inactive. The gist of the method:
(§2)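 Human active enzyme, MMP-2 at 1 nM or MMP-9 at 2 nM, preincubated 30 min at 37 °C with inhibitor (10 pM to 1 mM) in 50 mM Tris·HCl pH 7.5, 0.2 M NaCl, 5 mM CaCl2, 20 µM ZnSO4, 0.05% Brij 35. Mca-PLGL-Dpa-AR-NH2 substrate added, fluorescence followed at 37 °C (ex 330/em 390 nm). Initial 10-min rates fitted by nonlinear regression for IC50.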

Series [5] addresses T1, Matrix metalloproteinase-9. Kind of series: In vitro inhibition of human Matrix metalloprotease 9; I.A.=inactive. Put shortly: as §2
Series [6] deals with T1, Matrix metalloproteinase-9. Described as §1. The source holds these as a separate data set.

T2 sequence (P08253 whole entry): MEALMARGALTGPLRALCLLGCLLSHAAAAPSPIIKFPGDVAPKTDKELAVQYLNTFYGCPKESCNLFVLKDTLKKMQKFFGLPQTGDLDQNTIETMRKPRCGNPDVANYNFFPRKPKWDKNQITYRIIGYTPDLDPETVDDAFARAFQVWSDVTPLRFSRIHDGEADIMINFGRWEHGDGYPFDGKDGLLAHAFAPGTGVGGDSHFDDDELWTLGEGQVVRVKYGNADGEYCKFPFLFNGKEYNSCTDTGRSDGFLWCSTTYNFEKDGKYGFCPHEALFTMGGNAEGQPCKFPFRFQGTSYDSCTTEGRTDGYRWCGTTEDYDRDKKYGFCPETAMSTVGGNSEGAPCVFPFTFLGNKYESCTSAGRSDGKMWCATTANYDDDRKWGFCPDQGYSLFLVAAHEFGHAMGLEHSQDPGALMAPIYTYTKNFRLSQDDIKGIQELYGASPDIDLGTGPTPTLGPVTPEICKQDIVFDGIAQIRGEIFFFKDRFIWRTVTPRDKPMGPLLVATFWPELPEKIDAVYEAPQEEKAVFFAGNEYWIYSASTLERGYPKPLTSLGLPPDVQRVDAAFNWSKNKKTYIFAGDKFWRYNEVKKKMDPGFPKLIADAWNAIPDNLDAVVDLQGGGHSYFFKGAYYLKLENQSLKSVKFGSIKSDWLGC
T1 sequence (P14780 whole entry): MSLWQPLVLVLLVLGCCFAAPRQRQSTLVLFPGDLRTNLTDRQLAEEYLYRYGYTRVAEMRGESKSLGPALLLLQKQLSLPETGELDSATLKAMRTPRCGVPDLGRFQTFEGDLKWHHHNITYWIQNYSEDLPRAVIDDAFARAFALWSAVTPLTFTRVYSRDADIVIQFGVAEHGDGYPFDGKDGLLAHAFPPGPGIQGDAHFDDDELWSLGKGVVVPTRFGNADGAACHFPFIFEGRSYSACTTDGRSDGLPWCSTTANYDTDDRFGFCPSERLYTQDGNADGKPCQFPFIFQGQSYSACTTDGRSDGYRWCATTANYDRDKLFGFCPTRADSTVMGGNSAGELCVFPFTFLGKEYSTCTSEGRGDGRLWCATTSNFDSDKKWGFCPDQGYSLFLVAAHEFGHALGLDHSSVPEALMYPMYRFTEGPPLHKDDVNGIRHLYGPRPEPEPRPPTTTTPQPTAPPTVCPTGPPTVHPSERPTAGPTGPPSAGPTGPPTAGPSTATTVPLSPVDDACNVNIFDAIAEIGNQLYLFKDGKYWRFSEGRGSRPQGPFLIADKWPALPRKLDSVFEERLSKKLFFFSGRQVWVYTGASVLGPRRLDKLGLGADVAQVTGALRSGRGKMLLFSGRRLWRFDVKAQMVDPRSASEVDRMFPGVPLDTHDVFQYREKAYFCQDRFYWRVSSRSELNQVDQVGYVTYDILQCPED

In general, pIC50 refers to the negative decadic logarithm of the IC50, by convention in mol/L. A lower pIC50 goes with a large IC50. In general, logD refers to lipophilicity at a set pH, counting ionised and neutral species. A higher logD goes with a more lipophilic compound. Consider `O=C(O)CCN1CCN(C2(c3ccc(Oc4ccc(Br)cc4)cc3)C(=O)NC(=O)NC2=O)CC1`, for which the pIC50 in series [1] is 7.59; in series [3], 7.07. For the same molecule, the Selectivity in the series listed under Homo sapiens came to 3.3. This molecule yielded a logD in series [2] of 0.81.

Take `O=C1NC(=O)C(c2ccc(Oc3ccc(Br)cc3)cc2)(N2CCN(c3ccc([N+](=O)[O-])cc3)CC2)C(=O)N1`: the values for the pIC50 in series [1] and in series [3] were 7.24 and 7.80, respectively. Moreover, the Selectivity in the series filed under Homo sapiens was 0.28. The molecule further gave a logD in series [2] of 6.27.

`O=C1NC(=O)C(c2ccc(Oc3ccc(Br)cc3)cc2)(N2CCN(C(=O)c3cccc(I)c3)CC2)C(=O)N1`: the pIC50 in series [1] was 7.70; in series [3], 7.82. Besides, the Selectivity in the series listed under Homo sapiens is 0.75. Further, the logD in series [2] worked out at 5.86.

For the molecule `O=C1NC(=O)C(c2ccc(Oc3ccc(I)cc3)cc2)(N2CCN(CCO)CC2)C(=O)N1`, in the series filed under Homo sapiens, the Selectivity worked out at 3.5. Also, the logD in series [2] came to 3.68.

As to `NCCN1CCN(C2(c3ccc(Oc4ccc(Br)cc4)cc3)C(=O)NC(=O)NC2=O)CC1`, the pIC50 in series [1] was 7.85; in series [3], 8.00. The Selectivity in the series listed under Homo sapiens came out at 0.71. The molecule further showed a logD in series [2] of 0.78.

In turn, `O=C1NC(=S)NC(=O)C1(c1ccc(Oc2ccc(Br)cc2)cc1)N1CCN(CCO)CC1` yielded a logD in series [2] of 3.85. This molecule gave a pIC50 in series [3] of 8.14.

In the case of `CC(C)N1CCN(C2(c3ccc(Oc4ccc(Br)cc4)cc3)C(=O)NC(=O)NC2=O)CC1`, the Selectivity in the series listed under Homo sapiens stood at 26. Further, the logD in series [2] was determined as 4.47.

For `O=C1NC(=O)C(c2ccc(Oc3ccc(Br)cc3)cc2)(N2CCN(c3ccc(I)cc3)CC2)C(=O)N1`, the pIC50 in series [1] was 8.00; in series [3] it was 7.07. In addition, the Selectivity in the series filed under Homo sapiens came out at 8.6. This molecule also returned a logD in series [2] of 7.22.

Turning to `O=C1NC(=O)C(c2ccc(Oc3ccc(Br)cc3)cc2)(N2CCN(CCO)CC2)C(=O)N1`, the Selectivity in the series filed under Homo sapiens turned out to be 2.3. Also, the logD in series [2] amounted to 3.42.

For the molecule `COCCN1CCN(C2(c3ccc(Oc4ccc(OC)cc4)cc3)C(=O)N(C)C(=O)N(C)C2=O)CC1`, the IC50 entry in series [4] and in series [5] was “Not Active” in each case. Further, in series [2], the log distribution coefficient (logD) is 0.95.

Take `COc1ccc(Oc2ccc(C3(N4CCN(CCO)CC4)C(=O)NC(=O)NC3=O)cc2)cc1`: the Selectivity in the series filed under Homo sapiens was 1.5. Further, the logD in series [2] worked out at 1.79.

Turning to `CC(C)[C@@H](NS(=O)(=O)c1ccc(C#CCCCC[18F])cc1)C(=O)O`, in series [3], the pIC50 is 5.72.

`CC(C)[C@@H](NS(=O)(=O)c1ccc(NC(=O)c2ccc(O[11CH3])cc2)cc1)C(=O)O`: the pIC50 in series [6] was 6.70; in series [3], 6.96.

Regarding `C[Si](C)(C)c1ccc(N2CCN(C3(c4ccc(Oc5ccc(Br)cc5)cc4)C(=O)NC(=O)NC3=O)CC2)cc1`, the pIC50 was 6.26 in series [1] and 5.82 in series [3]. Further, the Selectivity in the series listed under Homo sapiens was determined as 2.7. For the same molecule, in series [2], the logD stood at 8.32.

`O=C1NC(=O)C(c2ccc(Oc3ccc(Br)cc3)cc2)(N2CCNCC2)C(=O)N1`: the results for the pIC50 in series [1] and in series [3] were 8.70 and 8.30, respectively. The Selectivity in the series filed under Homo sapiens was determined as 2.5. This molecule registered a logD in series [2] of 3.04.

On to `O=C1NC(=O)C(c2ccc(Oc3ccc(Br)cc3)cc2)C(=O)N1`, for which the logD in series [2] was determined as 0.41. In series [3], this molecule gave a pIC50 of 5.43.

With `O=C1NC(=O)C(c2ccc(Oc3ccc(Br)cc3)cc2)(N2CCN(CCBr)CC2)C(=O)N1`, the pIC50 was 7.59 in series [1] and 7.52 in series [3]. Further, the Selectivity in the series filed under Homo sapiens was determined as 1.2. In addition, in series [2], the logD turned out to be 4.67.

For the molecule `O=C1NC(=O)C(c2ccc(Oc3ccc(Br)cc3)cc2)(N2CCN(c3ccc(F)cc3)CC2)C(=O)N1`, the Selectivity in the series filed under Homo sapiens turned out to be 0.63. In series [2], this molecule showed a logD of 6.11.

The record behind these values is ChEMBL document CHEMBL1144414, “C-5-disubstituted barbiturates as potential molecular probes for noninvasive matrix metalloproteinase imaging” (J Med Chem, 2005).
